Measurements reported in ChEMBL document CHEMBL4130635, “2,4-Diaminoquinazolines as Dual Toll-like Receptor (TLR) 7/8 Modulators for the Treatment of Hepatitis B Virus” (J Med Chem, 2018).

How the values were obtained:
Cynomolgus monkey [1] = assay: Induction of G-CSF in cynomolgus monkey plasma at 3 mg/kg, po after 24 hrs by Luminex assay (reference value: 85 pg/ml); format: functional, organism-based; details: Macaca fascicularis
Method in brief: (§1)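 Healthy cynomolgus monkeys given single oral doses of 1, 3, 9 and 30 mg/kg, with a 2-week wash-out planned between doses. Systemic cytokine levels in plasma were sampled at 0.5, 1, 2, 4, 9 and 24 h postdose.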

[2] = Cmax in C57BL/6J mouse liver at 3 mg/kg, po by LC-MS analysis; format: ADME, organism-based; design: dose 3 mg/kg, route oral
Method in brief: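 Healthy C57BL/6 mice, groups of 15, given a single oral dose (0.3, 1, 3, 10 or 30 mg/kg) in 20% HP-β-CD. Blood drawn at 0.5 h. Three mice per group sacrificed at 0.5, 1, 2, 4 or 7 h, and compound in plasma and liver measured by LC−MS. Values rounded to whole numbers.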

Plasma [3] = assay: Induction of IFNalpha levels in C57BL/6J mouse plasma at 0.3 mg/kg, po by ELISA; format: functional, organism-based
Cynomolgus monkey [4] = assay: Induction of G-CSF in cynomolgus monkey plasma at 30 mg/kg, po after 24 hrs by Luminex assay (reference value: 85 pg/ml); format: functional, Macaca fascicularis; method in brief: as §1
Liver = assay: Upregulation of IP-10 mRNA expression levels in C57BL/6J mouse liver at 30 mg/kg, po by RT-qPCR analysis (reference value: 1); format: functional
[5] = Tmax in Sprague-Dawley rat plasma at 10 mg/kg, po; format: ADME, organism-based
Plasma [6] = assay: Proinflammatory activity in C57BL/6J mouse plasma assessed as CXCL-1 levels at 10 mg/kg, po by multiplex assay (reference value: 230 pg/ml); format: functional
Cynomolgus monkey [7] = assay: Activation of monocytes in cynomolgus monkey plasma assessed as upregulation of MIP1 levels at 9 mg/kg, po after 24 hrs by Luminex assay (reference value: 37 pg/ml); format: functional, Macaca fascicularis
Cynomolgus monkey [8] = assay: Induction of ISG response in cynomolgus monkey plasma assessed as upregulation of Mx1 mRNA expression at 1 mg/kg, po after 24 hrs by Fluidigm RT-qPCR analysis (reference value: 1); format: functional, Macaca fascicularis
Method in brief: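 Cynomolgus monkeys, single oral doses of 1, 3, 9 and 30 mg/kg with a planned 2-week wash-out between doses. Systemic ISG (ISG15, Mx1, OAS1) mRNA was measured by Fluidigm RT-qPCR at 1, 2, 4, 8 and 24 h postdose.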

Cynomolgus monkey [9] = assay: Induction of IFNalpha levels in cynomolgus monkey plasma at 9 mg/kg, po after 24 hrs by ELISA; format: functional, Macaca fascicularis; method in brief: as §1

CCC[C@@H](CCO)Nc1nc(N)nc2c(F)cccc12
Activity (Cynomolgus monkey [1]): Below limit of detection | Cmax [2]: 385 ng/g | Activity (Plasma [3]): Below limit of detection | Activity (Cynomolgus monkey [4]): 1135 pg/mL | fold change (FC) (Liver): 1180 | Tmax [5]: 30 min | Activity (Plasma [6]): >10000 pg/mL | Activity (Cynomolgus monkey [7]): 310 pg/mL | fold change (FC) (Cynomolgus monkey [8]): 40 | Activity (Cynomolgus monkey [9]): >51200 pg/mL
